The subject of series [1] is Candida albicans. Put plainly: Phototoxicity against Candida albicans PC31 in PBS at 10^7 CFU/ml cellular density assessed as cellular inactivation at 5 uM after 30 mins irradiated with visible light for 30 mins. The format is functional. In outline: (§1)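 Overnight stationary-phase cells in 10 mM PBS pH 7.0 (2 mL) were dark-incubated with porphyrin for 30 min at 37 °C, then exposed to a 150 W slide-projector lamp filtered through 2.5 cm of water. Dark and light-only controls were included. Survivors were counted as CFU after serial dilution, plating in triplicate on Sabouraud agar and ~48 h at 37 °C. Three separate experiments.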

Series [2] deals with Candida albicans. The series is described as follows: Drug uptake in Candida albicans PC31 at 10^7 CFU/ml cellular density assessed per 10^6 cells at 5 uM after 30 mins by fluorescence emission analysis. Conditions: in vivo, 0.5 h. Format: ADME, organism-based. In outline: (§2)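 Stationary-phase yeast (overnight Sabouraud broth, 37 °C) washed into 10 mM PBS pH 7.0, 2 mL suspensions incubated with sensitizer in the dark at 37 °C. Cells pelleted, resuspended in 2% aqueous SDS, kept overnight at 4 °C, sonicated 30 min. Porphyrin quantified by fluorescence (exc 418, em 650 nm) against SDS calibration standards, normalized to total cell number. Three separate experiments.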

For series [3], the system named is Candida albicans. Put plainly: Drug uptake in Candida albicans PC31 at 10^8 CFU/ml cellular density assessed per 10^6 cells at 5 uM after 30 mins by fluorescence emission analysis. The format is ADME, organism-based. The following applies: in vivo, 0.5 h. Put shortly:
as §2

The test system of series [4] is Candida albicans. Put plainly: Drug uptake in Candida albicans PC31 at 10^6 CFU/ml cellular density assessed per 10^6 cells at 5 uM after 30 mins by fluorescence emission analysis. The format is ADME, organism-based. Conditions: in vivo, 0.5 h. Put shortly: as §2
Series [5] deals with Candida albicans. Put plainly: Phototoxicity against Candida albicans PC31 in PBS at 10^6 CFU/ml cellular density assessed as cellular inactivation at 5 uM after 30 mins irradiated with visible light for 5 mins. The format is functional. Put shortly:
as §1

Series [6] concerns Candida albicans. Put plainly: Drug uptake in Candida albicans PC31 at 10^6 CFU/ml cellular density assessed per 10^6 cells at 1 uM after 30 mins by fluorescence emission analysis. Format: ADME, organism-based. Conditions: in vivo, 0.5 h. In outline: as §2
Series [7] concerns Candida albicans. The series is described as follows: Phototoxicity against Candida albicans PC31 in PBS at 10^6 CFU/ml cellular density assessed as cellular inactivation at 5 uM after 30 mins irradiated with visible light for 30 mins. Format: functional. In outline: as §1
Series [8] relates to Candida albicans. Put plainly: Phototoxicity against Candida albicans PC31 in PBS at 10^6 CFU/ml cellular density pretreated for 30 mins irradiated with visible light for 15 mins. Format: functional, organism-based. In outline: as §1
Series [9] deals with Candida albicans. Put plainly: Phototoxicity against Candida albicans PC31 in PBS at 10^6 CFU/ml cellular density at 5 uM after 30 mins in dark at 37 deg C. The format is functional, organism-based. In outline:
as §1

Activity calls are given as the source filed them. No cut-off for these calls is given here.

We go through two molecules from ChEMBL document CHEMBL1137704, “Photodynamic inactivation of Candida albicans sensitized by tri- and tetra-cationic porphyrin derivatives” (Eur J Med Chem, 2009).

As for `C[N+](C)(C)c1ccc(-c2c3nc(c(-c4ccc([N+](C)(C)C)cc4)c4ccc([nH]4)c(-c4ccc([N+](C)(C)C)cc4)c4nc(c(-c5ccc(C(F)(F)F)cc5)c5ccc2[nH]5)C=C4)C=C3)cc1.[I-].[I-].[I-]`, the Activity was 99.9% in the series on Candida albicans [1], 99.99% in the series on Candida albicans [5] and over 99.9994% with Candida albicans [7]. For the same molecule, the Drug uptake in the series on Candida albicans [2] is recorded as 0.12 nmol; in the series on Candida albicans [3], 0.01 nmol; with Candida albicans [4], 1.48 nmol; in the series with Candida albicans [6], 0.32 nmol.
For the molecule `O=S(=O)([O-])c1ccc(-c2c3nc(c(-c4ccc(S(=O)(=O)[O-])cc4)c4ccc([nH]4)c(-c4ccc(S(=O)(=O)[O-])cc4)c4ccc([nH]4)c(-c4ccc(S(=O)(=O)[O-])cc4)c4nc2C=C4)C=C3)cc1.[Na+].[Na+].[Na+].[Na+]`, the Activity result in the series on Candida albicans [8] was “Dose-dependent effect”. The result in the series with Candida albicans [9] and in the series on Candida albicans [7] was inactive. The Drug uptake in the series on Candida albicans [6] worked out at 0.03 nmol.
